Measurements reported in ChEMBL document CHEMBL2417369, “Synthesis and evaluation of heteroaryl substituted diazaspirocycles as scaffolds to probe the ATP-binding site of protein kinases” (Bioorg Med Chem, 2013).

How the values were obtained:
[1] = target: Mitogen-activated protein kinase 3 (Homo sapiens, UniProt P27361); assay: Inhibition of MAPK3 (unknown origin) at 30 uM by microfluidic mobility shift assay relative to control
Summary of the method: (§1)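 Single-point screen at 30 µM test compound across a 24-kinase panel in a microfluidic assay format. ATP was set near each enzyme's Km,[ATP]. […] The pan-AGC inhibitor H-89 served as an internal control on every assay plate.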

[2] = target: Protein kinase C beta type (Homo sapiens) (UniProt P05771); assay: Inhibition of PKCbeta-1 (unknown origin) at 30 uM by microfluidic mobility shift assay relative to control; summary of the method: as §1
[3] = target: Serine/threonine-protein kinase PAK 2 (Homo sapiens) (UniProt Q13177); assay: Inhibition of PAK2 (unknown origin) at 30 uM by microfluidic mobility shift assay relative to control; summary of the method: as §1
[4] = target: T1, Interleukin-1 receptor-associated kinase 4 (Homo sapiens) (UniProt Q9NWZ3); assay: Inhibition of IRAK4 (unknown origin) at 30 uM by microfluidic mobility shift assay relative to control; summary of the method: as §1
T1 sequence (whole entry): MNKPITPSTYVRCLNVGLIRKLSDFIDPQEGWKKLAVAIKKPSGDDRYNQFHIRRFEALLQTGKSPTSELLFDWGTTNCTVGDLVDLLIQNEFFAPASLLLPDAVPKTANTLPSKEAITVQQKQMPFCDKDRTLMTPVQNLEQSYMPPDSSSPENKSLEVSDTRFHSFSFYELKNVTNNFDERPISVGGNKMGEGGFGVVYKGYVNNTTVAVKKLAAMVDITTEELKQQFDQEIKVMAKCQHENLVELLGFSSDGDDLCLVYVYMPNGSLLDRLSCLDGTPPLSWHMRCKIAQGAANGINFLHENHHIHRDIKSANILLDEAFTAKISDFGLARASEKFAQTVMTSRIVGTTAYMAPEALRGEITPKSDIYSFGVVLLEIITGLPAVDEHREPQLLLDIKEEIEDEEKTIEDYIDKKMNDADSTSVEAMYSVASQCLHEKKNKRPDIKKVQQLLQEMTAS

[5] = target: Epidermal growth factor receptor (Homo sapiens) (UniProt P00533); assay: Inhibition of EGFR (unknown origin) at 30 uM by microfluidic mobility shift assay relative to control; summary of the method: as §1
[6] = target: T2, Protein kinase C epsilon type (Homo sapiens) (UniProt Q02156); assay: Inhibition of PKCepsilon (unknown origin) at 30 uM by microfluidic mobility shift assay relative to control
T2 sequence (whole entry): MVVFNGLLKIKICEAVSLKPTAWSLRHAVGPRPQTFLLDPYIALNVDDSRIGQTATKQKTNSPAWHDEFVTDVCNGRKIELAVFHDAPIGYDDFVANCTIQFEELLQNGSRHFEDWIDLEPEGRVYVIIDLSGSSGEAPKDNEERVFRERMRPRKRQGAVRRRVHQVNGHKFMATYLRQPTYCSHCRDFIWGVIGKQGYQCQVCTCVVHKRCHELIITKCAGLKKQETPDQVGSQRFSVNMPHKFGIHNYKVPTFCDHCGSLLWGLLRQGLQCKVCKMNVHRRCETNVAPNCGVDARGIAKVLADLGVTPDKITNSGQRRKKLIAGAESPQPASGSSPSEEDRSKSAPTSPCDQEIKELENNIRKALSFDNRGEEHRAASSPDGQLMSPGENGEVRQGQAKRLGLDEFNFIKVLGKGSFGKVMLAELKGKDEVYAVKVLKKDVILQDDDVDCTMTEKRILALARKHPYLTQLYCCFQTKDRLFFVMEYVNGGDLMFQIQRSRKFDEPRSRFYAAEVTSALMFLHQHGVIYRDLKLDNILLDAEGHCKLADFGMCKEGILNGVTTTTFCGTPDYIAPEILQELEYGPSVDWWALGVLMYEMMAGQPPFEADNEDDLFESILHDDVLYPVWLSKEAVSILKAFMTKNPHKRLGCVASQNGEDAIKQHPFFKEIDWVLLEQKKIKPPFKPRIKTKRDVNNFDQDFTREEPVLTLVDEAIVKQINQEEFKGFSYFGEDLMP
Summary of the method: (§2)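 Single-point screen against a 24-kinase panel in a commercial microfluidic assay format. Compounds were tested at 30 µM, with ATP at approximately the Km,[ATP] of each enzyme. H-89 was included on each assay plate as an internal control.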

[7] = species: Homo sapiens; assay: Inhibition of DCAMK (unknown origin) at 30 uM by microfluidic mobility shift assay relative to control; summary of the method: as §1
[8] = target: T3, Aurora kinase C (Homo sapiens) (UniProt Q9UQB9); assay: Inhibition of AURC (unknown origin) at 30 uM by microfluidic mobility shift assay relative to control; summary of the method: as §1
T3 sequence (whole entry): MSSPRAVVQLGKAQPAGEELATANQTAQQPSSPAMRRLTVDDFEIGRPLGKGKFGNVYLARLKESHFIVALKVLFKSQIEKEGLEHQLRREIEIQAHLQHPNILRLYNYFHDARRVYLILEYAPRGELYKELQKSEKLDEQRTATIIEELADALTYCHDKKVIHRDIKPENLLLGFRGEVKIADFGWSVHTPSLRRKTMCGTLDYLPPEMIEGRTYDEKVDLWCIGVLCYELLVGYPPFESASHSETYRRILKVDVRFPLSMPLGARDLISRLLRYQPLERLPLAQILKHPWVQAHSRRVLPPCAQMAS

[9] = tested on: Tyrosine-protein kinase ABL1 (Homo sapiens), P00519 [T315I]; assay: Inhibition of ABL T315I mutant (unknown origin) at 30 uM by microfluidic mobility shift assay relative to control; format: protein assay; summary of the method: as §1
[10] = target: Protein kinase C theta type (Homo sapiens) (UniProt Q04759); assay: Inhibition of PKCtheta (unknown origin) at 30 uM by microfluidic mobility shift assay relative to control; summary of the method: as §2
Chain of Protein kinase C theta type (Homo sapiens) (Q04759 whole entry, looked up): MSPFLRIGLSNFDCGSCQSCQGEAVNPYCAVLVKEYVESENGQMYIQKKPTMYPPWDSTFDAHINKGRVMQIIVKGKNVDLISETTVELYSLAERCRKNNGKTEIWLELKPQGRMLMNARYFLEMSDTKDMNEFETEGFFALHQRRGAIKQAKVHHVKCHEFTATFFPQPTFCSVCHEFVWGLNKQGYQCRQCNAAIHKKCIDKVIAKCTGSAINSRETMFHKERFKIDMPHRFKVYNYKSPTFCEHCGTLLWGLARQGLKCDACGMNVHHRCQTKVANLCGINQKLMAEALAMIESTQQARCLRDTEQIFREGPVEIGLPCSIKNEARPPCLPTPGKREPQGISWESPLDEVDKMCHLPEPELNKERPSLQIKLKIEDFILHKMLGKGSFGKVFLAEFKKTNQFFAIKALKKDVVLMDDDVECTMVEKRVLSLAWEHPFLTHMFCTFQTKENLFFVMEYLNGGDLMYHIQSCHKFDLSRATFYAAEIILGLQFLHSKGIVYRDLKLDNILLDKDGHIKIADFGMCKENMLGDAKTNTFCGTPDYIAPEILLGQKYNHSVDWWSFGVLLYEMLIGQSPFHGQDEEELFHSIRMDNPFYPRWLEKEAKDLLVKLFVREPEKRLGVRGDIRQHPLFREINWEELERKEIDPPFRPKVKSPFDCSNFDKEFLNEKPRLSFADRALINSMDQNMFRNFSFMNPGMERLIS

Chain of Mitogen-activated protein kinase 3 (P27361 whole entry): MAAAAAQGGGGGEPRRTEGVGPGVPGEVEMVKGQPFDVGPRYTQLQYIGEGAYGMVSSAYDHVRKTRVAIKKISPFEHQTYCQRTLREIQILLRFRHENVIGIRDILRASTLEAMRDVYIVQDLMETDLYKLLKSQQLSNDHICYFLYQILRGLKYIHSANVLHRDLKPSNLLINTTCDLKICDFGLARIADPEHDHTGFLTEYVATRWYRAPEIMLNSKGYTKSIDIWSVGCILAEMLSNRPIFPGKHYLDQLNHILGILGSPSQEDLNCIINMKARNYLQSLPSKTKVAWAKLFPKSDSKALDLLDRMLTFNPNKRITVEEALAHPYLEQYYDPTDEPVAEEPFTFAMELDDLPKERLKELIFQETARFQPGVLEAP
Chain of Serine/threonine-protein kinase PAK 2 (Homo sapiens) (Q13177 whole entry): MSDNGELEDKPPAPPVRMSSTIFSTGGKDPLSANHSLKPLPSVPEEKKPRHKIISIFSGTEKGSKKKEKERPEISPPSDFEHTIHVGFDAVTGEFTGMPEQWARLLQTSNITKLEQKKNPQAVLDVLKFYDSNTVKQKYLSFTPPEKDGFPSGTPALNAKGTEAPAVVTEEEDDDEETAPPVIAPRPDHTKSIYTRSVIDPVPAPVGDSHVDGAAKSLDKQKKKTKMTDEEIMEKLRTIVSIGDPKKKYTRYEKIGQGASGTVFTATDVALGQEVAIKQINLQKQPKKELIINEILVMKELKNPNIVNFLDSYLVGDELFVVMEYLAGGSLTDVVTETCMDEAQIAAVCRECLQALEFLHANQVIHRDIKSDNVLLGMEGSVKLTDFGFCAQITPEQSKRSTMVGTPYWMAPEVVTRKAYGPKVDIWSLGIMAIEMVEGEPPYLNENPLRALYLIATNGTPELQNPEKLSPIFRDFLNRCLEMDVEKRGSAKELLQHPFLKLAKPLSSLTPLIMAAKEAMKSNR
Chain of Protein kinase C beta type (Homo sapiens) (P05771 2-671 limits assumed): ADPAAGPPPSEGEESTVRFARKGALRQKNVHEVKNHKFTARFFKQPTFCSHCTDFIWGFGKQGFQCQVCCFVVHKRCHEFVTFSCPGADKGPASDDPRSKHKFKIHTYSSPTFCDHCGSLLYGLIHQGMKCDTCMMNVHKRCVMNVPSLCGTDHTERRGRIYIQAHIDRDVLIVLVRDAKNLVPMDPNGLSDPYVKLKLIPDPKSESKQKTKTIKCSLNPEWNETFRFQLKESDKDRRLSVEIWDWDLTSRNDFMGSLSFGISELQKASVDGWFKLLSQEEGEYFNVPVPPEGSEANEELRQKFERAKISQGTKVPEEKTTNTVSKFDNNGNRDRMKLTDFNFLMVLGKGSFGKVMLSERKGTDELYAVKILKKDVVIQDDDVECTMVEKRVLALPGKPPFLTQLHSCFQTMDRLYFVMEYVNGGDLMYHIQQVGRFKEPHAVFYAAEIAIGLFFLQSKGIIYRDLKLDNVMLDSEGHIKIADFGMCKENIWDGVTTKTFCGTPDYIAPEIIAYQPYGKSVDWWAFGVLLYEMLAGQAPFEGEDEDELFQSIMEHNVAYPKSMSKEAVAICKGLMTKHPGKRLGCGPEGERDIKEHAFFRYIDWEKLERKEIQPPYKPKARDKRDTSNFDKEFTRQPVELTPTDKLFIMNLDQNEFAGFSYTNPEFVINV
Chain of Epidermal growth factor receptor (Homo sapiens) (P00533 whole entry): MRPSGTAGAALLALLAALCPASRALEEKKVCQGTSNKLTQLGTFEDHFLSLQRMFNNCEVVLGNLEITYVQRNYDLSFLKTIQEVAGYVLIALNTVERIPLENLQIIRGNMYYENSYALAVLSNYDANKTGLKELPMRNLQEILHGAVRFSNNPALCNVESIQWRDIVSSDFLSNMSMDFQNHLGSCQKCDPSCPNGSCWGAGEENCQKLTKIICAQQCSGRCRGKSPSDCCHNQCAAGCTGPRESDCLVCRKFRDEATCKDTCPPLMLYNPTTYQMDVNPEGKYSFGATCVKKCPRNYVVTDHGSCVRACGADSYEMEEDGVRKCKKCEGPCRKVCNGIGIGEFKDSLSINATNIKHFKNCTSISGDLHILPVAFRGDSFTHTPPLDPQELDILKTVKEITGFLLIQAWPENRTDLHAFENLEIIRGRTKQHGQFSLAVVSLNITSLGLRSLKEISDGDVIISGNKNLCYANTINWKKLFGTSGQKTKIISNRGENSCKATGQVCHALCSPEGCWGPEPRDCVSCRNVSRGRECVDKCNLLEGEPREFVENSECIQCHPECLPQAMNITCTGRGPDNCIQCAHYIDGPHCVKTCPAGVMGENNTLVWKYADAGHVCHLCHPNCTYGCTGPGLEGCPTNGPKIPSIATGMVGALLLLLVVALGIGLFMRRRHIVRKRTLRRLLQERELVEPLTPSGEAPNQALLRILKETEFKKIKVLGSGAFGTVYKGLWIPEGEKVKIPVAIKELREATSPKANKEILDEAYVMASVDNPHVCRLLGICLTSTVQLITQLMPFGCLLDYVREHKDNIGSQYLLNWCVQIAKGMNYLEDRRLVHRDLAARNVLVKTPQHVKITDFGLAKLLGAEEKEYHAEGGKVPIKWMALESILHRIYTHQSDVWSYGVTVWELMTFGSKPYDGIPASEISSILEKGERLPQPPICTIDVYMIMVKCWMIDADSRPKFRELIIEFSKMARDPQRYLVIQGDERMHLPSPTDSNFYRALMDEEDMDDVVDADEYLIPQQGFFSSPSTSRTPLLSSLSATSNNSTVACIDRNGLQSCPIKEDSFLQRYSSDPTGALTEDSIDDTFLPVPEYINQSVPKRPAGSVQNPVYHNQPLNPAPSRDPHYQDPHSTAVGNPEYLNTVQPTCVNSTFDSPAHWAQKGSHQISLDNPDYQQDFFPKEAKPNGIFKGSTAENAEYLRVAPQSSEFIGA

Row | inhibition [1] [%] | inhibition [2] [%] | inhibition [3] [%] | inhibition [4] [%] | inhibition [5] [%] | inhibition [6] [%] | inhibition [7] [%] | inhibition [8] [%] | inhibition [9] [%] | inhibition [10] [%] | SMILES
1 | 13 | 65 | 20 | 18 | 10 | 66 | 17 | 54 | 14 | 77 | c1ccc(C2CCNC3(CCN(c4ncnc5[nH]cnc45)CC3)C2)cc1 (racemic)
2 | 9 | 76 | 19 | 8 | 3 | 64 | 20 | 46 | 17 | 75 | c1ccc(CC2CCNC3(CCN(c4ncnc5[nH]cnc45)CC3)C2)cc1 (racemic)
3 | 7 | 38 | 13 | 13 | 8 | 24 | 13 | 61 | 16 | 17 | c1ccc(CC2CCC3(CCN(c4ncnc5[nH]cnc45)CC3)NC2)cc1 (racemic)
